Columns and labels:
Format in all cases: functional
Mus musculus [1] = test: Effective dose by mouse phenyl-p-benzoquinone writhing (PQW)assay after peroral administration; 5.3-45.9; conditions: po
Rattus norvegicus [2] = test: Effective dose determined against rat adjuvant arthritis after peroral administration; conditions: po
Outline: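 Male Lewis rats (130-150 g) given 0.1 mL Mycobacterium butyricum adjuvant (5 mg/mL in mineral oil) s.c. into the right hind paw; arthritis developed for 2 weeks. Groups of 10 matched for severity were dosed orally by gavage in PVA-acacia vehicle (10 mL/kg) for 7 days. Uninjected left paw volume was measured the day after the last dose. Percent decrease was calculated vs arthritic and nonarthritic controls. ED50 was read from a visually fitted semilog dose-response line.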

Mus musculus [3] = test: Effective dose by mouse phenyl-p-benzoquinone writhing (PQW)assay after peroral administration; activity value ranges from (0.48-1.53); conditions: po
Mus musculus [4] = test: Effective dose by mouse phenyl-p-benzoquinone writhing (PQW)assay after peroral administration; 0.16-0.57; conditions: po
Mus musculus [5] = test: Effective dose by mouse phenyl-p-benzoquinone writhing (PQW)assay after peroral administration; activity value ranges from (5.9 - 17.1); conditions: po
Outline: (§1)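 Fasted (17-21 h) female white mice, 5-20 per double-blind test, dosed orally with compound suspended in 1% methylcellulose. 0.20 mL aqueous 0.01% phenyl-p-benzoquinone given i.p. 6 min before a 10-min observation for stretching/writhing. ED50 (dose protecting 50% of mice) calculated by the moving-average method.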

Mus musculus [6] = test: Effective dose by mouse phenyl-p-benzoquinone writhing (PQW)assay after peroral administration; activity value ranges from (6.0 - 18.0); conditions: po; outline: as §1
Mus musculus [7] = test: Effective dose by mouse phenyl-p-benzoquinone writhing (PQW)assay after peroral administration; activity value ranges from (2.8-10.9); conditions: po; outline: as §1
Mus musculus [8] = test: Effective dose determined by mouse phenyl-p-benzoquinone writhing (PQW) assay after peroral administration; conditions: po; outline: as §1
Rattus norvegicus [9] = test: Decrease in paw volume was evaluated at dose 10 mg/kg
Outline: (§2)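 Male Lewis rats (130-150 g) got 0.1 mL adjuvant (heat-killed Mycobacterium butyricum, 5 mg/mL in mineral oil) subplantar in the right hind paw and were left 2 weeks. Groups of 10 matched for severity were dosed orally by gavage (PVA-acacia vehicle, 10 mL/kg) for 7 days. Uninjected left hind paw volume was read the next day. % decrease = (arthritic control − treated)/(arthritic − nonarthritic control) × 100; Student's t-test.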

Rattus norvegicus [10] = test: Decrease in paw volume by the effect of compound at a dose of 10 mg/kg; outline: as §2
Mus musculus [11] = test: Effective dose by mouse phenyl-p-benzoquinone writhing (PQW)assay after peroral administration; activity value ranges from (2.3-15.7); conditions: po; outline: as §1
Mus musculus [12] = test: Effective dose by mouse phenyl-p-benzoquinone writhing (PQW)assay after peroral administration; activity value ranges from (8.6 - 78.6); conditions: po; outline: as §1
Mus musculus [13] = test: Effective dose by mouse phenyl-p-benzoquinone writhing (PQW)assay after peroral administration; 16.6-69.5; conditions: po
Mus musculus [14] = test: Effective dose by mouse phenyl-p-benzoquinone writhing (PQW)assay after peroral administration; 6.5-42.8; conditions: po
Mus musculus [15] = test: Effective dose by mouse phenyl-p-benzoquinone writhing (PQW)assay after peroral administration; activity value ranges from (3.1 - 39.5); conditions: po; outline: as §1
Mus musculus [16] = test: Effective dose by mouse phenyl-p-benzoquinone writhing (PQW)assay after peroral administration; 51.5-243; conditions: po
Mus musculus [17] = test: Effective dose by mouse phenyl-p-benzoquinone writhing (PQW)assay after peroral administration; 14.9-77.8; conditions: po
Mus musculus [18] = test: Effective dose by mouse phenyl-p-benzoquinone writhing (PQW)assay after peroral administration; 27.2-42.9; conditions: po
Mus musculus [19] = test: Effective dose by mouse phenyl-p-benzoquinone writhing (PQW)assay after peroral administration; activity value ranges from (25.5-94.1); conditions: po; outline: as §1
Rattus norvegicus [20] = test: Decrease in paw volume by the effect of compound at a dose of 1 mg/kg; outline: as §2
Rattus norvegicus [21] = test: Decrease in paw volume by the effect of compound at a dose of 75 mg/kg, highest dose (75 mg/kg); outline: as §2
Mus musculus [22] = test: Effective dose by mouse phenyl-p-benzoquinone writhing (PQW)assay after peroral administration; activity value ranges from (10.9-125.8); conditions: po; outline: as §1
Mus musculus [23] = test: Effective dose against mouse phenyl-p-benzoquinone writhing (PQW)assay, peroral administration; activity value ranges from (21.9-110); conditions: po
Mus musculus [24] = test: Effective dose by mouse phenyl-p-benzoquinone writhing (PQW)assay after peroral administration; activity value ranges from (2.7-11.8); conditions: po; outline: as §1
Mus musculus [25] = test: Effective dose by mouse phenyl-p-benzoquinone writhing (PQW)assay after peroral administration; 26.7-130; conditions: po
Mus musculus [26] = test: Effective dose by mouse phenyl-p-benzoquinone writhing (PQW)assay after peroral administration; activity value ranges from (22.9 - 118); conditions: po; outline: as §1
Mus musculus [27] = test: Effective dose by mouse phenyl-p-benzoquinone writhing (PQW)assay after peroral administration; activity value ranges from (0.05-0.27); conditions: po
Mus musculus [28] = test: Effective dose by mouse phenyl-p-benzoquinone writhing (PQW)assay after peroral administration; activity value ranges from (0.028-0.065); conditions: po
Mus musculus [29] = test: Effective dose by mouse phenyl-p-benzoquinone writhing (PQW)assay after peroral administration; activity value ranges from (1.9-10.1); conditions: po; outline: as §1
Mus musculus [30] = test: Effective dose by mouse phenyl-p-benzoquinone writhing (PQW)assay after peroral administration; activity value ranges from (15.7 - 101.9); conditions: po; outline: as §1

Compound: Fc1ccc(-c2nc(SC(F)(F)F)[nH]c2-c2ccc(F)cc2)cc1
- ED50 (Mus musculus [1]): 15.6 mg/kg
- ED50 (Rattus norvegicus [2]): 0.035 mg/kg

Compound: O=S(=O)(c1nc(-c2ccc(F)cc2)c(-c2ccccc2)[nH]1)C(F)(F)C(F)F
- ED50 (Mus musculus [3]): 0.86 mg/kg
- ED50 (Rattus norvegicus [2]): 0.03 mg/kg

Compound: COc1ccc(-c2nc(S(=O)(=O)C(F)(F)C(F)Br)[nH]c2-c2ccc(OC)cc2)cc1 (stereo not drawn)
- ED50 (Mus musculus [4]): 0.3 mg/kg

Compound: O=S(=O)(CC(F)(F)F)c1nc(-c2ccc(Cl)cc2)c(-c2ccc(Cl)cc2)[nH]1
- ED50 (Mus musculus [5]): 10 mg/kg
- ED50 (Rattus norvegicus [2]): 10 mg/kg

Compound: O=S(=O)(CC(F)(F)F)c1nc(-c2ccccc2)c(-c2ccccc2)[nH]1
- ED50 (Mus musculus [6]): 10.4 mg/kg
- ED50 (Rattus norvegicus [2]): 15 mg/kg

Compound: Cc1ccc(-c2[nH]c(S(=O)(=O)C(F)(F)C(F)F)nc2-c2ccccc2)cc1
- ED50 (Mus musculus [7]): 5.5 mg/kg
- ED50 (Rattus norvegicus [2]): 0.8 mg/kg

Compound: CCOc1ccc(-c2[nH]c(SC(F)(F)C(F)F)nc2-c2ccccc2)cc1
- ED50 (Mus musculus [8]): > 130 mg/kg
- Decrease (Rattus norvegicus [9]): 32%

Compound: CS(=O)(=O)c1nc(-c2cccc(Cl)c2)c(-c2ccccc2)[nH]1
- ED50 (Mus musculus [8]): > 130 mg/kg
- Decrease (Rattus norvegicus [10]): 55%

Compound: O=S(=O)(c1nc(-c2ccccc2)c(-c2ccccc2)[nH]1)C(F)F
- ED50 (Mus musculus [11]): 6 mg/kg

Compound: COc1ccc(-c2nc(S(=O)(=O)CC(C)=O)[nH]c2-c2ccc(OC)cc2)cc1
- ED50 (Mus musculus [12]): 26 mg/kg
- ED50 (Rattus norvegicus [2]): 20 mg/kg

Compound: CN(C)c1ccc(-c2[nH]c(SC(F)(F)C(F)F)nc2-c2ccccc2)cc1
- ED50 (Mus musculus [13]): 34 mg/kg
- ED50 (Rattus norvegicus [2]): 3 mg/kg

Compound: COc1ccc(-c2nc(S(=O)(=O)C(F)(F)C(F)I)[nH]c2-c2ccc(OC)cc2)cc1 (stereo not drawn)
- ED50 (Mus musculus [14]): 16.7 mg/kg
- ED50 (Rattus norvegicus [2]): 5 mg/kg

Compound: [O-][S+](c1nc(-c2ccc(Cl)cc2)c(-c2ccc(Cl)cc2)[nH]1)C(F)(F)C(F)F (stereo not drawn)
- ED50 (Mus musculus [15]): 11 mg/kg
- ED50 (Rattus norvegicus [2]): 0.22 mg/kg

Compound: COc1ccc(-c2nc(SC(F)F)[nH]c2-c2ccc(OC)cc2)cc1
- ED50 (Mus musculus [16]): 112 mg/kg

Compound: C=CSc1nc(-c2ccc(OC)cc2)c(-c2ccc(OC)cc2)[nH]1
- ED50 (Mus musculus [17]): 34 mg/kg
- ED50 (Rattus norvegicus [2]): 12 mg/kg

Compound: O=S(=O)(c1nc(-c2ccccc2)c(-c2ccccc2)[nH]1)C(F)(F)C(Cl)Cl
- ED50 (Mus musculus [18]): 34.2 mg/kg
- ED50 (Rattus norvegicus [2]): 1.7 mg/kg

Compound: Cc1ccc(-c2[nH]c(S(=O)(=O)C(F)(F)C(F)F)nc2-c2cccc(Cl)c2)cc1
- ED50 (Mus musculus [19]): 49 mg/kg
- Decrease (Rattus norvegicus [20]): 36%

Compound: CC[S+]([O-])c1nc(-c2ccccc2)c(-c2ccccc2)[nH]1 (stereo not drawn)
- ED50 (Mus musculus [8]): > 130 mg/kg
- Decrease (Rattus norvegicus [21]): 44%

Compound: COc1ccc(-c2nc([S+]([O-])C(F)(F)F)[nH]c2-c2ccc(OC)cc2)cc1 (stereo not drawn)
- ED50 (Mus musculus [22]): 37 mg/kg
- ED50 (Rattus norvegicus [2]): 3 mg/kg

Compound: C[S+]([O-])c1nc(-c2ccc(Cl)cc2)c(-c2ccc(Cl)cc2)[nH]1 (stereo not drawn)
- ED50 (Mus musculus [23]): 49 mg/kg
- ED50 (Rattus norvegicus [2]): 2.5 mg/kg

Compound: O=S(=O)(c1nc(-c2ccccc2)c(-c2ccccc2)[nH]1)C(F)(F)CF
- ED50 (Mus musculus [24]): 5.6 mg/kg
- ED50 (Rattus norvegicus [2]): 0.14 mg/kg

Compound: COc1ccc(-c2nc(SC(F)(F)C(F)Br)[nH]c2-c2ccc(OC)cc2)cc1 (stereo not drawn)
- ED50 (Mus musculus [25]): 59 mg/kg
- ED50 (Rattus norvegicus [2]): 10 mg/kg

Compound: [O-][S+](c1nc(-c2ccc(Cl)c(Cl)c2)c(-c2ccccc2)[nH]1)C(F)(F)C(F)F (stereo not drawn)
- ED50 (Mus musculus [26]): 52 mg/kg
- ED50 (Rattus norvegicus [2]): 0.45 mg/kg

Compound: COc1ccc(-c2[nH]c(S(=O)(=O)C(F)(F)F)nc2-c2ccc(F)cc2)cc1
- ED50 (Mus musculus [27]): 0.12 mg/kg

Compound: COc1ccc(-c2nc(S(=O)(=O)C(F)(F)F)[nH]c2-c2ccc(OC)cc2)cc1
- ED50 (Mus musculus [28]): 0.043 mg/kg

Compound: O=S(=O)(c1nc(-c2ccccc2Cl)c(-c2ccccc2Cl)[nH]1)C(F)(F)C(F)F
- ED50 (Mus musculus [29]): 4.4 mg/kg

Compound: CCCS(=O)(=O)c1nc(-c2ccc(OC)cc2)c(-c2ccc(OC)cc2)[nH]1
- ED50 (Mus musculus [30]): 40 mg/kg
- ED50 (Rattus norvegicus [2]): 9.5 mg/kg

Reference: ChEMBL document CHEMBL1123026, “Preparation and antiarthritic and analgesic activity of 4,5-diaryl-2-(substituted thio)-1H-imidazoles and their sulfoxides and sulfones” (1985)
